As a reminder, the GI50 is the concentration giving 50% growth inhibition. Lower therefore signals greater sensitivity of the cells.

The values that follow come from ChEMBL document CHEMBL1153058, “Cycloaspeptides F and G, Cyclic Pentapeptides from a Cordyceps-colonizing isolate of Isaria farinosa” (2009).

For one experiment, the system named is MCF7. Nature of the experiment: Cytotoxicity against human MCF7 cells after 48 hrs by MTT assay. Type of experiment: functional. Conditions: MCF7, 48 h. Summed up:
(§1)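 MTT assay: 10^4 cells per well, attached overnight. Cells exposed for 4 h at 37 °C, 5% CO2, to compound serially diluted in medium from a 10 mg/mL DMSO stock, vehicle 0.2% DMSO. Medium then replaced with fresh DMEM and growth continued 48 h. MTT 0.5 mg/mL added for 3 h in the dark, formazan dissolved in DMSO, absorbance read at 540 nm. GI50 derived.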
In general terms: Tetrazolium assays rely on reduction of a dye to a coloured formazan, in cell work by metabolically active cells.

For the next experiment, the system named is HeLa. The experiment can be described thus: Cytotoxicity against human HeLa cells after 48 hrs by MTT assay. Type of experiment: functional. An outline of the steps: as §1

The structures appear in SMILES notation. Where a SMILES comes first, the peptide text is derived from it. [ ]: non-standard residue; d: D form. The star is where a group is joined. βGlc = OC[C@H]1O[C@@H](*)[C@H](O)[C@@H](O)[C@@H]1O; NMeY = CN[C@@H](Cc1ccc(O)cc1)C(=O)O; NMeF = CN[C@@H](Cc1ccccc1)C(=O)O; 2Abz = Nc1ccccc1C(=O)O

On to `CS[C@]1(CO)C(=O)N(C)[C@](Cc2ccccc2)(SC)C(=O)N1C` [BISDETHIODI(METHYLTHIO)HYALODENDRIN], for which the GI50 with MCF7 is 113 µM; in the experiment with HeLa it was > 113 µM.

As for `CC(C)C[C@@H]1NC(=O)[C@H](Cc2ccccc2)N(C)C(=O)[C@H](C)NC(=O)c2ccccc2NC(=O)[C@H](Cc2ccc(O)cc2)N(C)C1=O` [CYCLOASPEPTIDE A] (cyclo([2Abz]A[NMeF]L[NMeY])), the GI50 was determined as 23.4 µM with MCF7 and 31.2 µM in the experiment with HeLa.

As to `CC(C)C[C@@H]1NC(=O)[C@H](Cc2ccccc2)N(C)C(=O)[C@H](C)NC(=O)c2ccccc2NC(=O)[C@H](Cc2ccc(O[C@@H]3O[C@H](CO)[C@@H](O)[C@H](O)[C@H]3O)cc2)N(C)C1=O` [Cycloaspeptide F] (cyclo([2Abz]A[NMeF]L[NMeY](βGlc))), the GI50 in the experiment with MCF7 was determined as 18.7 µM; in the experiment with HeLa, 49.8 µM.

`CC(C)C[C@@H]1NC(=O)[C@H](Cc2ccc(O)cc2)N(C)C(=O)[C@H](C)NC(=O)c2ccccc2NC(=O)[C@H](Cc2ccc(O)cc2)N(C)C1=O` [Cycloaspeptide G] (cyclo([2Abz]A[NMeY]L[NMeY])): the GI50 in the experiment with MCF7 was 15.2 µM; in the experiment with HeLa it was 30.4 µM.

For the compound `O=c1[nH]cc(F)c(=O)[nH]1` [FLUOROURACIL], the concentration for 50% growth inhibition (GI50) in the experiment on MCF7 was 15 µM; in the experiment with HeLa, 10 µM.

With `CC(C)C[C@@H]1NC(=O)[C@H](Cc2ccccc2)NC(=O)[C@H](C)NC(=O)c2ccccc2NC(=O)[C@H](Cc2ccc(O)cc2)N(C)C1=O` [cycloaspeptide C] (cyclo([2Abz]AFL[NMeY])), the results for the GI50 in the experiment on MCF7 and in the experiment on HeLa were 31.9 µM and > 63.4 µM, respectively.
